Measured values: ChEMBL document CHEMBL4622968, “Discovery of [1,2,4]triazolo[4,3-a]pyridines as potent Smoothened inhibitors targeting the Hedgehog pathway with improved antitumor activity in vivo” (Bioorg Med Chem, 2020)
Activity calls are given as the source filed them. The rule behind the calls is not given here.

Experiments:
[1] = Acute toxicity in Kunming mouse assessed as lethality through intragastric administration observed for 14 days; details: in vivo, po
In short: (§1)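 Kunming mice, groups of 5 female and 5 male per dose, dosed once by gavage at graded doses; mortality recorded over 14 days as dead/treated and percent. LD50 derived by improved Karber's method: LD50 = lg^-1[xm − i(ΣP − 0.5)], xm log of maximal dose, i log ratio of neighbouring doses; 95% confidence intervals given.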

[2] = molecular target: T1, Protein smoothened (Homo sapiens, UniProt Q99835); test: Binding affinity to recombinant human Smo receptor assessed as dissociation rate constant by SPR analysis
In short: (§2)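 Surface plasmon resonance with recombinant Smo protein, run in PBS at a flow rate of 2 μL/s and 4 °C. Analytes were injected at 2.5, 5 and 10 μM. The chip was regenerated with 0.5% SDS:glycine-HCl pH 2.0 (1:1). ka, kd, Rmax, KA and KD came from a global fit of the sensorgrams.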

[3] = system: MCF7; test: Antiproliferation activity against human MCF7 cells assessed as reduction in cell viability incubated for 72 hrs by MTT assay; format: functional, cell-based; details: MCF7, 72 h
In short: (§3)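 MTT assay. Cells were plated overnight and exposed to a range of concentrations for 72 h. MTT was then added for 4 h and absorbance read at 570 nm. Inhibition% = [(control − compound)/(control − blank)] × 100. IC50 was fitted from the curves. Mean ± S.D. of 3–5 separate experiments. RPMI 1640 + 10% FBS; MCF10A in DMEM/F12 with 5% horse serum, EGF, hydrocortisone, insulin and cholera toxin.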

[4] = system: MDA-MB-231; test: Induction of apoptosis in human MDA-MB-231 cells assessed as increase in apoptosis incubated for 48 hrs by annexin-V-FITC/PI staining based flow cytometric method; format: functional, cell-based
[5] = system: AN3-CA; test: Antiproliferation activity against human AN3CA cells assessed as reduction in cell viability incubated for 72 hr by MTT assay; format: functional, cell-based; in short: as §3
[6] = system: MCF-10A; test: Cytotoxicity against human MCF10A cells assessed as cell viability incubated for 72 hrs measured by MTT assay; format: cell-based; in short: as §3
[7] = Acute toxicity in Kunming mouse assessed as mortality at 4552 mg/kg, ig observed for 14 days relative to control; format: organism-based; details: in vivo, po, read-out: Activity; in short: as §1
[8] = system: MDA-MB-468; test: Induction of cell cycle arrest in human MDA-MB-468 cells assessed as cell accumulation at G2/M phase incubated for 48 hrs by propidium iodide staining-based flow cytometric analysis; format: functional
In short: (§4)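 Cells were seeded at 1.2×10^5 per well and treated for 48 h (MDA-MB-468: 14, 28, 56 μM). Cells were fixed in 75% ethanol at −20 °C overnight, stained with PI and analysed by flow cytometry. Mean ± S.D. of three independent experiments versus DMSO.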

[9] = system: MDA-MB-468; test: Induction of cell cycle arrest in human MDA-MB-468 cells assessed as cell accumulation at S phase at 56 uM incubated for 48 hrs by propidium iodide staining-based flow cytometric analysis (reference value: 34.20 %); format: functional; in short: as §4
[10] = system: MDA-MB-468; test: Induction of apoptosis in human MDA-MB-468 cells assessed as live cells at 28 uM incubated for 48 hrs by annexin-V-FITC staining based flow cytometric method (reference value: 98.5 %); format: functional
[11] = system: MDA-MB-468; test: Induction of cell cycle arrest in human MDA-MB-468 cells assessed as cell accumulation at G0/G1 phase at 56 uM incubated for 48 hrs by propidium iodide staining-based flow cytometric analysis (reference value: 38.94 %); format: functional; in short: as §4
[12] = system: MDA-MB-468; test: Inhibition of hedgehog pathway in human MDA-MB-468 cells assessed as decrease in Smo protein levels in cilia at 28 uM incubated for 24 hrs by immunostaining based confocal microscopic analysis; format: cell-based
In short: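 MDA-MB-468 cells were treated at 28 μM for 24 h with or without SAG. Cilia were immunostained for acetylated α-tubulin and Smo and imaged by confocal microscopy. Comparisons were made against DMSO and against SAG alone.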

[13] = Acute toxicity in Kunming mouse assessed as mortality at 5226 mg/kg, ig observed for 14 days relative to control; format: organism-based; details: in vivo, po, read-out: Activity; in short: as §1
[14] = molecular target: T1, Protein smoothened; test: Binding affinity to recombinant human Smo receptor assessed as association rate constant by SPR analysis; in short: as §2
[15] = system: MDA-MB-468; test: Induction of apoptosis in human MDA-MB-468 cells assessed as early apoptotic cells at 28 uM incubated for 48 hrs by annexin-V-FITC staining based flow cytometric method (reference value: 2.00 %); format: functional
[16] = Inhibition of hedgehog pathway in mouse NIH/3T3 cells harboring GRE-Luc assessed as inhibition of SAG-induced Hh signaling pathway by dual luciferase reporter gene assay; format: cell-based; details: NIH3T3
In short: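 NIH3T3 cells co-transfected with 8×3' Gli-BS-delta51-Luc II firefly reporter and pRL-TK Renilla plasmid; after 24 h treated with compounds plus SAG (pathway activator). Gli luciferase normalized to Renilla (dual-luciferase read-out); IC50 = concentration halving normalized signal; mean ± S.D. of 3–5 separate experiments.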

[17] = system: MDA-MB-468; test: Antitumour activity against human MDA-MB-468 cells xenografted in BALB/c mouse assessed as reduction in tumour volume at 80 mg/kg, ig measured every 2 days for 21 days relative to control; format: functional; parameters: scale not given: the % may be the effect or the level left
In short: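 Female BALB/c nude mice, 6–8 weeks old, were given subcutaneous flank injections of 1.0×10^7 MDA-MB-468 cells in 0.2 ml PBS. At 100 mm³ tumours they were randomized, five per group. Daily gavage in saline with 0.1% Tween 80 at 80 or 100 mg/kg, or vehicle alone. Tumour volume measured every 2 days and body weight daily. Tumours excised and weighed at day 21.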

[18] = Acute toxicity in Kunming mouse assessed as mortality at 3965 mg/kg, ig observed for 14 days relative to control; format: organism-based; details: in vivo, po, read-out: Activity; in short: as §1
[19] = system: A549; test: Antiproliferation activity against human A549 cells assessed as reduction in cell viability incubated for 72 hrs by MTT assay; format: functional, cell-based; details: A549, 72 h; in short: as §3
[20] = system: MDA-MB-468; test: Induction of cell cycle arrest in human MDA-MB-468 cells assessed as cell accumulation at G2/M phase at 28 uM incubated for 48 hrs by propidium iodide staining-based flow cytometric analysis (reference value: 26.66 %); format: functional; in short: as §4
[21] = molecular target: T1, Protein smoothened; test: Displacement of BODIPY-Cyclopamine from wild type Smo receptor (unknown origin) expressed in HEK293 cells incubated for 12 hrs by Hoechst 33342 based fluorescence microscopic method; format: cell-based
In short: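 HEK293 cells were transiently transfected in triplicate with a wild-type Smo plasmid, with expression confirmed by western blot. Cells were loaded with BODIPY-cyclopamine, then given unlabelled cyclopamine (25 μM) or test compound (1 or 25 μM) for 12 h at 37 °C. Nuclei were counterstained with Hoechst 33342. Green fluorescence was imaged by fluorescence microscopy.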

[22] = molecular target: T1, Protein smoothened; test: Binding affinity to recombinant human Smo receptor assessed as dissociation constant at equilibrium by SPR analysis
[23] = system: MDA-MB-468; test: Induction of cell cycle arrest in human MDA-MB-468 cells assessed as cell accumulation at S phase at 28 uM incubated for 48 hrs by propidium iodide staining-based flow cytometric analysis (reference value: 34.20 %); format: functional; in short: as §4
[24] = system: MDA-MB-468; test: Induction of apoptosis in human MDA-MB-468 cells assessed as necrotic cells at 14 uM incubated for 48 hrs by annexin-V-FITC staining based flow cytometric method (reference value: 1.52 %); format: functional
[25] = molecular target: T1, Protein smoothened; test: Binding affinity to recombinant human Smo receptor assessed as association constant at equilibrium by SPR analysis

T1 sequence (Q99835 whole entry): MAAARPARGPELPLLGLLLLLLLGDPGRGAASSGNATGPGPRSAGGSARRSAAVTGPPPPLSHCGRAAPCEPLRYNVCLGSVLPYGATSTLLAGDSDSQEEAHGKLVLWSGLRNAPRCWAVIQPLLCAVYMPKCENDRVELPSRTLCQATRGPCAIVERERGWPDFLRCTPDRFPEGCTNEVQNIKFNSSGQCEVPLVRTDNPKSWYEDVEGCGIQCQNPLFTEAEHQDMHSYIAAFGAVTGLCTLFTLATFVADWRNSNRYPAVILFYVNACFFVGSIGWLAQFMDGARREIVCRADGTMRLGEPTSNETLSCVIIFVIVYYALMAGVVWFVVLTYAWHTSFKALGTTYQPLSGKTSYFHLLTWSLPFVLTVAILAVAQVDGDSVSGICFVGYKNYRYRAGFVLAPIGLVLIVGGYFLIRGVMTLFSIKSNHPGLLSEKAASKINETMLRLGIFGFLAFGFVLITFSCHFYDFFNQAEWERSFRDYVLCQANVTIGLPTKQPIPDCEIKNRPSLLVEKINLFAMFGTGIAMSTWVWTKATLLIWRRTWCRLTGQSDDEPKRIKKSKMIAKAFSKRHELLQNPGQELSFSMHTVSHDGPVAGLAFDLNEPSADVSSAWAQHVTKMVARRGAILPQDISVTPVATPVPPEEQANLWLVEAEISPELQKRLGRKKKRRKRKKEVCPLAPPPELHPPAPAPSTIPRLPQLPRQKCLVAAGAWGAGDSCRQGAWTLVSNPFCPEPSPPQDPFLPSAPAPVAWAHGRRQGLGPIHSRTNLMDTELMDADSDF

O=C(Nc1ccc(Cl)c(-c2nnc3c(Cl)cccn23)c1)c1ccc(Cl)nc1Cl
LD50 at 336 h [1]: 3880 mg/kg | Kdiss [2]: 0.00375 ×10⁻³ /s | IC50 [3]: 61.5 µM | Activity [4]: Dose-dependent effect | IC50 [5]: 44.5 µM | IC50 [6]: > 100 µM | mortality at 336 h [7]: 60% | Activity [8]: Dose-dependent effect | Activity [9]: 44% | Activity [10]: 67.8% | Activity [11]: 29% | inhibition [12]: Active | mortality at 336 h [13]: 70% | Ka [14]: 360 M⁻¹ s⁻¹ | Activity [15]: 7.71% | IC50 [16]: 0.09 µM | Activity [17]: 64.97% | mortality at 336 h [18]: 50% | IC50 [19]: 64.9 µM | Activity [20]: 39.75% | Activity [21]: Dose-dependent effect | Kd [22]: 0.0103 µM | Activity [23]: 39% | Activity [24]: 9.4% | KA [25]: 9.71 ×10⁷ /M
